Results: ChEMBL document CHEMBL3352193, “Synthesis of novel substituted purine derivatives and identification of the cell death mechanism” (Eur J Med Chem, 2015)
The source made the active and inactive calls. No cut-off for these calls is given here.

What was measured:
Mahlavu [1] = assay: Cytotoxicity against human Mahlavu cells measured every 30 mins up to 120 hrs by RT-CES method
[2] = Cytotoxicity against human Hep3B cells after 72 hrs by SRB assay; assay type: functional, cell-based, Hep 3B2
In short: (§1)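 Liver cancer cell panel, SRB assay after 72 h exposure to ten concentrations (DMSO vehicle under 1%). TCA-fixed, SRB-stained, absorbance at 515 nm. Percent cell death calculated against DMSO-only wells, and IC50 read from dose–response curves.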

Huh-7 [3] = assay: Cytotoxicity against human HuH7 cells measured every 30 mins up to 120 hrs by RT-CES method
PLC = assay: Cytotoxicity against human PLC cells after 72 hrs by SRB assay; assay type: functional, cell-based
In short: as §1

Huh-7 [4] = assay: Cytotoxicity against human HuH7 cells at 2.5 to 40 uM by RT-CES method; assay type: functional, cell-based; settings: TDE = time-dependent effect
In short: (§2)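 Real-time impedance sensing (xCELLigence) on E-96 plates, run in triplicate. 2000 cells/well seeded; the next day medium was partly replaced and the compound added at 40, 20, 10, 5 or 2.5 µM, with DMSO-only and medium-only wells. Cell Index recorded every 30 min for at least 120 h at 37 °C, 5% CO2.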

[5] = Cytotoxicity against human HuH7 cells after 48 hrs by SRB assay; assay type: functional, cell-based; settings: Huh-7, 48 h
In short: (§3)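 Sulforhodamine B assay. Cells seeded at 2000–10,000/well and treated the next day in triplicate with ten concentrations (DMSO vehicle, under 1% final) for 24, 48 or 72 h at 37 °C, 5% CO2. Fixed with ice-cold TCA for 1 h at 4 °C, stained with 0.4% SRB in 1% acetic acid, dye solubilized in 10 mM Tris base, A515 read. % inhibition = 100 × (1 − OD drug/OD DMSO). IC50 taken from dose–response curves.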

Mahlavu [6] = assay: Reduction in intrinsic cellular ATP consumption in human Mahlavu cells at IC50 after 24 hrs by bioluminescence assay; assay type: functional, cell-based
In short: (§4)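 Cells treated for 24 h, with staurosporine as positive control and DMSO-only controls. 20 µg lysate protein in kinase buffer (40 mM Tris-HCl pH 7.6, 20 mM MgCl2, 0.1 mg/ml BSA), no exogenous ATP added. Luciferase ATP-detection reagent added, 10 min in the dark at room temperature, then luminescence read. Higher signal taken as reduced ATP consumption.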

HepG2 [7] = assay: Cytotoxicity against human HepG2 cells after 72 hrs by SRB assay; assay type: functional, cell-based; settings: HepG2, 72 h
In short: as §3

HepG2 [8] = assay: Cytotoxicity against human HepG2 cells after 24 hrs by SRB assay; assay type: functional, cell-based; settings: HepG2, 24 h
In short: as §3

Huh-7 [9] = assay: Cytotoxicity against human HuH7 cells assessed as condensed apoptotic nuclei after 72 hrs by Hoechst […] staining-based fluorescence microscopy; assay type: functional, cell-based
T47D = assay: Cytotoxicity against human T47D cells after 72 hrs by SRB assay; assay type: functional, cell-based
Huh-7 [10] = assay: Induction of senescence in human HuH7 cells at IC50 to IC100 after 3 to 6 days by BrdU staining-based assay; assay type: functional, cell-based
In short: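 Huh7 cells (5000) on coverslips in 6-well plates, treated with compound at IC50 and IC100, doxorubicin 25 ng/ml, or DMSO for 3 and 6 days. Medium refreshed 24 h before assay, containing 30 µM BrdU in one plate. SA-β-gal staining and BrdU incorporation assessed in parallel.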

HepG2 [11] = assay: Cytotoxicity against human HepG2 cells at 2.5 to 40 uM by RT-CES method; assay type: functional, cell-based; settings: TDE = time-dependent effect
In short: as §2

[12] = Cytotoxicity against human HuH7 cells after 72 hrs by SRB assay; assay type: functional, cell-based; settings: Huh-7, 72 h
In short: as §3

[13] = Cytotoxicity against human Mahlavu cells after 72 hrs by SRB assay; assay type: functional, cell-based
In short: as §3

Mahlavu [14] = assay: Induction of apoptosis in human Mahlavu cells assessed as Bcl2 expression at IC50 after 72 hrs by Western blotting analysis; assay type: functional, cell-based
HepG2 [15] = assay: Cytotoxicity against human HepG2 cells after 48 hrs by SRB assay; assay type: functional, cell-based; settings: HepG2, 48 h
In short: as §3

[16] = Cytotoxicity against human HuH7 cells after 24 hrs by SRB assay; assay type: functional, cell-based; settings: Huh-7, 24 h
In short: as §3

[17] = Cytotoxicity against human FOCUS cells after 24 hrs by SRB assay; assay type: functional, cell-based
In short: as §3

Mahlavu [18] = assay: Induction of […] in human Mahlavu cells assessed as PARP cleavage at IC50 after 72 hrs by Western blotting analysis; assay type: functional, cell-based
[19] = Cytotoxicity against human FOCUS cells after 72 hrs by SRB assay; assay type: functional, cell-based
In short: as §3

[20] = Cytotoxicity against human Mahlavu cells after 48 hrs by SRB assay; assay type: functional, cell-based
In short: as §3

FOCUS = assay: Cytotoxicity against human FOCUS cells assessed as condensed apoptotic nuclei after 72 hrs by Hoechst […] staining-based fluorescence microscopy; assay type: functional, cell-based
[21] = Cytotoxicity against human FOCUS cells after 48 hrs by SRB assay; assay type: functional, cell-based
In short: as §3

Mahlavu [22] = assay: Induction of apoptosis in human Mahlavu cells assessed as PARP cleavage at IC50 after 72 hrs by Western blotting analysis; assay type: functional, cell-based
Huh-7 [23] = assay: Reduction in intrinsic cellular ATP consumption in human HuH7 cells at IC50 after 24 hrs by bioluminescence assay; assay type: functional, cell-based
In short: as §4

[24] = Cytotoxicity against human HCT116 cells after 72 hrs by SRB assay; assay type: functional, cell-based; settings: HCT-116, 72 h
In short: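 SRB screen. Cells seeded at 2000–10,000/well and treated next day for 72 h with 40, 20, 10, 5 and 2.5 µM (DMSO under 1%). TCA fixation, 0.4% SRB staining, Tris solubilization, absorbance at 515 nm. Growth inhibition calculated relative to DMSO-only wells. IC50 derived from the five-concentration inhibition percentages.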

HepG2 [25] = assay: Cytotoxicity against human HepG2 cells measured every 30 mins up to 120 hrs by RT-CES method
[26] = Cytotoxicity against human SNU182 cells after 72 hrs by SRB assay; assay type: functional, cell-based; settings: SNU-182, 72 h
In short: as §1

[27] = Cytotoxicity against human Mahlavu cells after 24 hrs by SRB assay; assay type: functional, cell-based
In short: as §3

[28] = Cytotoxicity against human SKHEP1 cells after 72 hrs by SRB assay; assay type: functional, cell-based; settings: SK-HEP1, 72 h
In short: as §1

Mahlavu [29] = assay: Cytotoxicity against human Mahlavu cells at 2.5 to 40 uM by RT-CES method; assay type: functional, cell-based; settings: TDE = time-dependent effect
In short: as §2

[30] = Cytotoxicity against human SNU475 cells after 72 hrs by SRB assay; assay type: functional, cell-based, SNU-475
In short: as §1

Mahlavu [31] = assay: Induction of apoptosis in human Mahlavu cells assessed as total cytochrome c level at IC50 after 72 hrs by Western blotting analysis; assay type: functional, cell-based

SMILES	IC50 [2]	IC50 (PLC)	Activity (Mahlavu [6])	IC50 (HepG2 [7])	Activity (Huh-7 [9])	IC50 (T47D)	IC50 [12]	IC50 [13]	Activity (Mahlavu [14])	Activity (Mahlavu [18])	IC50 [19]	Activity (FOCUS)	Activity (Mahlavu [22])	Activity (Huh-7 [23])	IC50 [24]	IC50 [26]	IC50 [28]	Activity (Mahlavu [31])	other results
FC(F)(F)c1ccc(N2CCN(c3ncnc4c3ncn4C3CCCC3)CC2)cc1	800 nM	6400 nM	Active	200 nM	Active	< 100 nM	200 nM	100 nM	inactive	inactive	100 nM	Active	inactive	Active	< 100 nM	9600 nM	200 nM	inactive	Activity (Mahlavu [1]): Dose-dependent effect; Activity (Huh-7 [3]): Dose-dependent effect; Activity (Huh-7 [4]): tde; IC50 [5]: 1400 nM; IC50 (HepG2 [8]): 1200 nM; Activity (Huh-7 [10]): Active; Activity (HepG2 [11]): tde; IC50 (HepG2 [15]): 800 nM; IC50 [16]: 2700 nM; IC50 [17]: 16700 nM; IC50 [20]: 300 nM; IC50 [21]: 300 nM; Activity (HepG2 [25]): Dose-dependent effect; IC50 [27]: 50100 nM; Activity (Mahlavu [29]): tde; IC50 ([30]; snu-475): Not Active
FC(F)(F)c1ccc(N2CCN(c3ncnc4[nH]cnc34)CC2)cc1	6700 nM	10500 nM	Active	3700 nM	Active	39400 nM	3200 nM	2300 nM	inactive	inactive	2900 nM	Active	inactive	Active	5100 nM	55400 nM	4900 nM	inactive	IC50 ([30]; Homo sapiens, SNU-475, 72 h, read-out: IC50): 9600 nM
